Assay [1] deals with T1, Serotonin 3 (5-HT3) receptor (Rattus norvegicus) (UniProt P35563+Q9JJ16). The experiment in a line: Compound was tested for the inhibition of 5-HT-induced bradycardia after peroral administration of 0.03 mg/kg at 6 hours in urethane-anesthetized rats. In kind it is functional, organism-based. The note with it: at 0.03 mg/kg. Details: dose 0.03 mg/kg. Summed up:
(§1)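 Duration study. Antagonist or vehicle is given by oral gavage to conscious rats. Rats are then urethane-anesthetized, surgically prepared and challenged with 5HT 0.03 mg/kg iv at the stated time after dosing. Peak inhibition of bradycardia is measured against vehicle-treated controls. Means ± SEM, groups of 3–11 rats.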

In assay [2] the target is T1, Serotonin 3 (5-HT3) receptor (Rattus norvegicus). The experiment in a line: Compound was tested for the inhibition of 5-HT-induced bradycardia after peroral administration of 0.03 mg/kg at 1 hour in urethane-anesthetized rats. The format is functional, organism-based. Conditions: at 0.03 mg/kg. Details: dose 0.03 mg/kg. Summed up: as §1
Assay [3] has the same target. Description: Inhibition of 5-HT-induced bradycardia by 5-hydroxytryptamine 3+. The format is functional.
Assay [4] shares this target. The experiment in a line: Compound was tested for the inhibition of 5-HT-induced bradycardia after peroral administration of 0.03 mg/kg at 3 hours in urethane-anesthetized rats. Conditions: at 0.03 mg/kg. Also on record: dose 0.03 mg/kg. In kind it is functional, organism-based. The method in brief: as §1
In assay [5] the test system is Serotonin 3 receptor (Cavia porcellus). The experiment in a line: In vitro binding affinity was measured for 5-hydroxytryptamine 3 receptor in the guinea pig ileum.
For assay [6], the target named is T1, Serotonin 3 (5-HT3) receptor (Rattus norvegicus). Description: Compound was tested for the inhibition of 5-HT-induced bradycardia after peroral administration in urethane-anesthetized rats.
Assay [7] shares this target. The experiment in a line: 5-hydroxytryptamine 3 receptor antagonistic activity measured by inhibition of 5-HT-induced bradycardia (iv administration 10 ug/kg dose in urethane-anesthetized rats). In kind it is functional, organism-based. Summed up: (§2)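 Urethane-anesthetized rats. First 5HT challenge 30 μg/kg iv gives a transient bradycardia. Once heart rate is back at steady state (≤5 min), test compound or saline goes in via the femoral vein. 5HT 30 μg/kg iv is repeated 15 min later. % inhibition is the difference between first and second bradycardia at peak, each animal its own control. Means ± SEM, groups of 3–16 rats.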

Assay [8] shares this target. Description: 5-hydroxytryptamine 3 receptor antagonistic activity was measured by the inhibition of 5H+ T-induced bradycardia after iv administration of 3 ug/kg dose in urethane-anesthetized rats. In kind it is functional, organism-based. The method in brief:
(§3)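 Urethane-anesthetized rats; antagonist or saline given iv via femoral vein after heart rate settled (≤5 min) from an initial 5HT challenge (30 µg/kg iv). 5HT was given again 15 min later. Peak bradycardia measured, each rat its own control; % inhibition = difference between first and second responses. Groups of 3–16 rats, means ± SEM.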

Assay [9] shares this target. Description: 5-hydroxytryptamine 3 receptor antagonistic activity was measured by the inhibition of 5H+ T-induced bradycardia after po administration of 1000 ug/kg dose in urethane-anesthetized rats. In kind it is functional, organism-based. The method in brief:
(§4)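 Fasted rats dosed by gavage (5 mL/kg) with compound or distilled-water vehicle. Urethane anesthesia and surgical preparation 15–20 min before challenge. 5HT 0.03 mg/kg iv given 1 h after dosing. Peak bradycardia is compared with vehicle-treated controls. Means ± SEM, groups of 3–11 rats.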

For assay [10] the target is unchanged. The experiment in a line: 5-hydroxytryptamine 3 receptor antagonistic activity was measured by the inhibition of 5H+ T-induced bradycardia after po administration of 100 ug/kg dose in urethane-anesthetized rats. The format is functional, organism-based. Summed up: as §4
Assay [11] has the same target. The experiment in a line: Compound was tested for the inhibition of 5-HT-induced bradycardia after peroral administration of 0.3 mg/kg at 6 hours in urethane-anesthetized rats. Also on record: dose 0.3 mg/kg. The format is functional, organism-based. Conditions: at 0.3 mg/kg. The method in brief: as §1
Assay [12] shares this target. Description: Compound was tested for the inhibition of 5-HT-induced bradycardia after peroral administration of 0.3 mg/kg at 0.5 hours in urethane-anesthetized rats. In kind it is functional, organism-based. Details: dose 0.3 mg/kg. The note with it: at 0.3 mg/kg. The method in brief: as §1
For assay [13] the target is unchanged. Description: Compound was tested for the inhibition of 5-HT-induced bradycardia after peroral administration of 0.3 mg/kg at 1 hour in urethane-anesthetized rats. The format is functional, organism-based. Also on record: dose 0.3 mg/kg. The note with it: at 0.3 mg/kg. Summed up: as §1
The target is the same in assay [14]. Description: 5-hydroxytryptamine 3 receptor antagonistic activity was measured by the inhibition of 5H+ T-induced bradycardia after iv administration of 1 ug/kg dose in urethane-anesthetized rats. The format is functional, organism-based. Summed up: as §2
The target is the same in assay [15]. Description: Compound was tested for the inhibition of 5-HT-induced bradycardia after peroral administration of 0.3 mg/kg at 3 hours in urethane-anesthetized rats. Conditions: at 0.3 mg/kg. Details: dose 0.3 mg/kg. In kind it is functional, organism-based. Summed up:
as §1

Assay [16] has the same target. The experiment in a line: Compound was tested for the inhibition of 5-HT-induced bradycardia after peroral administration of 1 mg/kg at 3 hours in urethane-anesthetized rats. The format is functional, organism-based. Also on record: dose 1 mg/kg. Conditions: at 1 mg/kg. The method in brief:
(§5)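 Duration study: antagonist or vehicle gavaged to conscious fasted rats (5 mL/kg). Rats were urethane-anesthetized and surgically prepared, then challenged with 5HT 0.03 mg/kg iv at the stated time after dosing. Vehicle-treated rats served as controls. Peak inhibition of bradycardia recorded in groups of 3–11, means ± SEM.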

The target is the same in assay [17]. Description: Compound was tested for the inhibition of 5-HT-induced bradycardia after peroral administration of 1 mg/kg at 0.5 hours in urethane-anesthetized rats. The format is functional, organism-based. Details: dose 1 mg/kg. Conditions: at 1 mg/kg. The method in brief:
as §5

Assay [18] shares this target. The experiment in a line: Compound was tested for the inhibition of 5-HT-induced bradycardia after peroral administration of 1 mg/kg at 1 hour in urethane-anesthetized rats. The format is functional, organism-based. Also on record: dose 1 mg/kg. The note with it: at 1 mg/kg. The method in brief:
as §5

The target is the same in assay [19]. Description: 5-hydroxytryptamine 3 receptor antagonistic activity was measured by the inhibition of 5H+ T-induced bradycardia after po administration of 30 ug/kg dose in urethane-anesthetized rats. The format is functional, organism-based. The method in brief: as §4
Assay [20] shares this target. Description: 5-hydroxytryptamine 3 receptor antagonistic activity was measured by the inhibition of 5H+ T-induced bradycardia after po administration of 300 ug/kg dose in urethane-anesthetized rats. In kind it is functional, organism-based. The method in brief:
as §4

Assay [21] shares this target. The experiment in a line: 5-hydroxytryptamine 3 receptor antagonistic activity was measured by the inhibition of 5H+ T-induced bradycardia after iv administration of 1000 ug/kgetized rats. In kind it is functional, organism-based. Summed up:
as §2

Assay [22] shares this target. Description: 5-hydroxytryptamine 3 receptor antagonistic activity as inhibition of 5-HT-induced bradycardia after iv administration of 100 ug/kg dose in urethane-anesthetized rats. The format is functional, organism-based. Summed up: as §2
The target is the same in assay [23]. Description: Compound was tested for the inhibition of 5-HT-induced bradycardia after peroral administration of 10 mg/kg at 3 hours in urethane-anesthetized rats. In kind it is functional, organism-based. Details: dose 10 mg/kg. The note with it: at 10 mg/kg. The method in brief:
as §1

Assay [24] has the same target. Description: Compound was tested for the inhibition of 5-HT-induced bradycardia after peroral administration of 1000 ug/kg dose in urethane-anesthetized rats. In kind it is functional, organism-based. Summed up:
as §4

Assay [25] has the same target. The experiment in a line: Compound was tested for the inhibition of 5-HT-induced bradycardia after intravenous administration of 1 ug/kg dose in urethane-anesthetized rats. In kind it is functional, organism-based. The method in brief: as §3
Assay [26] has the same target. The experiment in a line: Compound was tested for the inhibition of 5-HT-induced bradycardia after peroral administration of 10 mg/kg at 1 hour in urethane-anesthetized rats. In kind it is functional, organism-based. Details: dose 10 mg/kg. Conditions: at 10 mg/kg. Summed up: as §1

As for `CN1[C@@H]2CC[C@H]1C[C@@H](OC(=O)c1cc(Cl)cc3c1OC(C)(C)C3)C2`, the inhibition is 20.6% in assay [1]; 86.2% in assay [2]; 58% in assay [4]; 82.7% in assay [7]; 19.3% in assay [8]. Moreover, the median effective dose (ED50) stood at 0.0046 mg/kg in assay [3] and 0.0088 mg/kg in assay [6]. In assay [5], the -Log KB came out at 7.92.
As to `CC1Cc2cc(Cl)cc(C(=O)OC3CC4CCC(C3)N4C)c2O1` (configuration not stated), the inhibition in [9] was found to be 94.7%; in assay [10] it was 33.1%; in assay [11] it was 0%; in assay [12], 92.6%; in assay [7], 69%; in [13] it was 66.2%. For the same compound, the inhibition in assay [14] was determined as 5.6%; in assay [8], 50.8%; in assay [15], 60.5%. The results for the 50% effective dose (ED50) in assay [3] and in [6] were 0.0042 mg/kg and 0.179 mg/kg, respectively. The -Log KB in assay [5] came to 7.88.
Consider `Cc1nccn1CC1CCc2c(c3ccccc3n2C)C1=O` (configuration not stated), for which the inhibition in [9] was determined as 73.4%; in [10], 18.2%; in [16] it was 6.5%; in assay [17] it was 74.3%; in [18], 73.4%; in assay [19] it was 0.3%. Besides, the inhibition in assay [20] is 55.1%. Further, the ED50 in assay [3] amounted to 0.0033 mg/kg; in [6], 0.316 mg/kg.
Consider `CN1C2CCC1CC(OC(=O)c1cccc3oc4ccccc4c13)C2` (configuration not stated), for which the inhibition in assay [21] stood at 66.3%; in assay [7], 0%; in [22] it was 12.4%.
`Cc1cc2c(c(C(=O)OC3CC4CCC(C3)N4C)c1)OC(C)C2` (configuration not stated): the inhibition in assay [23] amounted to 0%; in assay [24] it was 11.6%; in assay [25], 3.3%; in assay [26], 74.8%; in assay [7], 66.7%; in assay [22] it was 78.2%. The compound also returned an inhibition in assay [8] of 14.4%. Also, the results for the ED50 in assay [3] and in assay [6] were 0.0126 mg/kg and 5.17 mg/kg, respectively. The -Log KB in assay [5] was found to be 7.32.
